By pIC50 is commonly meant −log10 of the IC50, conventionally taken in molar units. Low values mean a high IC50, high ones a low IC50. The EC50 is the concentration needed to bring the measured effect to its halfway point.

SMILES strings stand for the structures. pIC50: −log10 of the molar value. A value given as a limit tells only on which side of the number the result lay.

This passage reports IC50 and EC50 results from ChEMBL document CHEMBL4665726, “Development of a selective HDAC inhibitor aimed at reactivating the HIV latent reservoir” (Bioorg Med Chem Lett, 2020).

The target of experiment [1] is T1, Protein deacetylase HDAC6 (Homo sapiens, UniProt Q9UBN7).
T1 sequence (Q9UBN7 whole entry): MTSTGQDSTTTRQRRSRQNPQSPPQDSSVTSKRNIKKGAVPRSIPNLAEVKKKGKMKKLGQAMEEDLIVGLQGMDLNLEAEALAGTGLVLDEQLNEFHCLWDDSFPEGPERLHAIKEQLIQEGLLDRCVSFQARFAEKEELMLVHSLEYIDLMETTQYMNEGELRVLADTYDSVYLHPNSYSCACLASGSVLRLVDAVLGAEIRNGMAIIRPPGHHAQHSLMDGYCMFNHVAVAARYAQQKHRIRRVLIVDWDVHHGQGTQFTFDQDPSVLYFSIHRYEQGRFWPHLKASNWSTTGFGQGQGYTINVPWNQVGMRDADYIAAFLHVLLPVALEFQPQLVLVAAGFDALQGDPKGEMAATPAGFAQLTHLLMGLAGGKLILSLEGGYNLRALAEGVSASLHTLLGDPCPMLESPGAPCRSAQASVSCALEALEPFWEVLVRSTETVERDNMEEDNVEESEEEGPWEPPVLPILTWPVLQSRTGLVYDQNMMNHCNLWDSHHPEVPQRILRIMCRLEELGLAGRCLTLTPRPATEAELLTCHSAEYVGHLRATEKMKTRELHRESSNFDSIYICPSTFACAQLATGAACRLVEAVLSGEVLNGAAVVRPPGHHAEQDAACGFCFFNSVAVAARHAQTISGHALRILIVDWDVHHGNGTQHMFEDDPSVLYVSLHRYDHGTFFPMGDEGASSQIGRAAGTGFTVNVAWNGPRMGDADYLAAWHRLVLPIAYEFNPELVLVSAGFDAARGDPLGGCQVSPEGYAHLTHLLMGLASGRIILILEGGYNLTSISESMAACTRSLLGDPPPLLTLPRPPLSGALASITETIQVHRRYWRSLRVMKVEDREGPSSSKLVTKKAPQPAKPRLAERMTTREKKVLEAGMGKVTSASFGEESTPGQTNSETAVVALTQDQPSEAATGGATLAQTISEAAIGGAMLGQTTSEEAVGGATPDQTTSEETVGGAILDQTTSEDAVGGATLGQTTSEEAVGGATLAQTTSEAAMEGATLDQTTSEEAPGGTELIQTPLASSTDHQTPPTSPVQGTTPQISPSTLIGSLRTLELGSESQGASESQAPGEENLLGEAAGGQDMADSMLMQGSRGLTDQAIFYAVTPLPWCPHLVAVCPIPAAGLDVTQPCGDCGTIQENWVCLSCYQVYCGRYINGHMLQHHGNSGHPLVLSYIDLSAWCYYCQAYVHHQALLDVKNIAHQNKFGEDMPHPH
The experiment can be described thus: Inhibition of HDAC6 (unknown origin).

Experiment [2] concerns the target T2, Class 1 histone deacetylase (Homo sapiens, UniProt Q13547+O15379+Q92769+Q9BY41). As to the kind of experiment: Inhibition of Class 1 HDAC in VSV-G-pseudotyped HIV infected human 2C4 cell Jurkat model assessed as reactivation of HIV latency in presence of 5% NHS by fluorescent reporter gene assay. The essentials:
(§1)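 Latently infected Jurkat 2C4 cells (HIV latency model) were tested for reactivation of silenced provirus in parallel at two normal human serum levels: 0.1% and 5%. The paired runs gauge the potency shift from plasma protein binding.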

The target in a further experiment is Histone deacetylase 1 (Homo sapiens, UniProt Q13547). As to the kind of experiment: Inhibition of HDAC1 (unknown origin).
Chain of Histone deacetylase 1 (Q13547 whole entry): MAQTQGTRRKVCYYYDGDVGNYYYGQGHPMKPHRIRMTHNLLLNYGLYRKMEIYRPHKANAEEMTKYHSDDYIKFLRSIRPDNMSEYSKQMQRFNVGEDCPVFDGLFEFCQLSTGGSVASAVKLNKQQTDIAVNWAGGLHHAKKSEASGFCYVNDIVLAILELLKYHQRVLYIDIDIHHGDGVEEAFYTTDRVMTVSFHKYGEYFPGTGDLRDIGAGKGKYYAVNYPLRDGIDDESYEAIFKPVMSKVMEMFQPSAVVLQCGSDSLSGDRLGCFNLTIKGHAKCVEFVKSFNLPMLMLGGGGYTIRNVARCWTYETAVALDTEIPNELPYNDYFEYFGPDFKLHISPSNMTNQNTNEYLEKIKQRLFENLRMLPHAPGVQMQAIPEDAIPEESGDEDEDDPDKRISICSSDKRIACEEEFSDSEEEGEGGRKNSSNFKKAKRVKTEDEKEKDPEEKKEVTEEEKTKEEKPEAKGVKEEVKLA
In experiment [3] the target is T2, Class 1 histone deacetylase. As to the kind of experiment: Inhibition of Class 1 HDAC in VSV-G-pseudotyped HIV infected human 2C4 cell Jurkat model assessed as reactivation of HIV latency in presence of 0.1% NHS by fluorescent reporter gene assay. The method in brief:
as §1
On the technique in general: In a reporter assay the amount or activity of a reporter protein is the signal.

The next experiment deals with Histone deacetylase 2 (Homo sapiens, UniProt Q92769). As to the kind of experiment: Inhibition of HDAC2 (unknown origin).
Chain of Histone deacetylase 2 (Q92769 whole entry): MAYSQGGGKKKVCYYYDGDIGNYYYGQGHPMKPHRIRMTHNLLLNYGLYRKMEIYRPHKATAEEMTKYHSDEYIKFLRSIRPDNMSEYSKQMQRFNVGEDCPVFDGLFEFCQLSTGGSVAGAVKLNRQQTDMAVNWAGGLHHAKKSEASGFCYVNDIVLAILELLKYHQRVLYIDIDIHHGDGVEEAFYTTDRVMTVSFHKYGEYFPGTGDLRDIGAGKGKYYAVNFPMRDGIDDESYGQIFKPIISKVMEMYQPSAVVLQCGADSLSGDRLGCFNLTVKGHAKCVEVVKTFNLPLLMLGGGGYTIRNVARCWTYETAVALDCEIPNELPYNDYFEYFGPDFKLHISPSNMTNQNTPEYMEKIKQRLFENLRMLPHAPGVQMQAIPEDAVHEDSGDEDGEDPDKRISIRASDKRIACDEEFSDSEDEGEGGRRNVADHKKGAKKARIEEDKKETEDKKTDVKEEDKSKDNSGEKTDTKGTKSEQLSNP
Another experiment addresses T3, Histone deacetylase 8 (Homo sapiens, UniProt Q9BY41).
T3 sequence (Q9BY41 whole entry): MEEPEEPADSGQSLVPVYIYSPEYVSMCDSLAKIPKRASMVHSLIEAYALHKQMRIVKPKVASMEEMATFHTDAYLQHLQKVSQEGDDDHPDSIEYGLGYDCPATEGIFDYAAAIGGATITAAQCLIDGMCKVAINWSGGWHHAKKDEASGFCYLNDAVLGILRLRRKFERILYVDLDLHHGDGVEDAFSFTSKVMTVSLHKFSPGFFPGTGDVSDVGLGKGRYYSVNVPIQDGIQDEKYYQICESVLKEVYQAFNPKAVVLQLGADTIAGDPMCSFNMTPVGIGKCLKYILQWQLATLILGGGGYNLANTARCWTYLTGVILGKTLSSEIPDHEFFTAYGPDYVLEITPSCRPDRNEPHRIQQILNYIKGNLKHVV
The experiment can be described thus: Inhibition of HDAC8 (unknown origin).

The target of the next experiment is Histone deacetylase 3 (Homo sapiens, UniProt O15379). As to the kind of experiment: Inhibition of HDAC3 (unknown origin).
Chain of Histone deacetylase 3 (O15379 whole entry): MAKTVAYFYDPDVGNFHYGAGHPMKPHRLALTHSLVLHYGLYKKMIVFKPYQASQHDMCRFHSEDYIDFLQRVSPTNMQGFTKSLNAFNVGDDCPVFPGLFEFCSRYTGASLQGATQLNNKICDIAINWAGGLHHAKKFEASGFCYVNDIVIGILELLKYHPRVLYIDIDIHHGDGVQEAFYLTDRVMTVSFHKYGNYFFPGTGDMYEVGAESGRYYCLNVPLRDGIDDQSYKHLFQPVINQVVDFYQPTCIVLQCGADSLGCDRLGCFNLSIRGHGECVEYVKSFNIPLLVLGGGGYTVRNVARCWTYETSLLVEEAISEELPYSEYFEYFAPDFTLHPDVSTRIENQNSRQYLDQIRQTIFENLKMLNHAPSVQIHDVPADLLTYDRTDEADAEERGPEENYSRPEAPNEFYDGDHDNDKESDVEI

For the compound `CCC(=O)CCCCCC(NC(=O)c1cncs1)c1[nH]c(-c2ccccc2)nc1C(N)=O` (configuration not stated), the pIC50 was 4.79 in experiment [1], 8.14 on Histone deacetylase 1, 7.57 against Histone deacetylase 2 and 5.33 against Histone deacetylase 8. Besides, the half-maximal effective concentration (EC50) in experiment [2] is on record as 537 nM; in experiment [3], 154 nM.

On to `CCC(=O)CCCCCC(NC(=O)c1cncs1)c1[nH]c(-c2ccccc2)nc1C(=O)N1CCOCC1` (configuration not stated), for which the pIC50 is 4.72 in experiment [1]; 7.72 against Histone deacetylase 3; 7.36 at Histone deacetylase 1; 6.80 against Histone deacetylase 2; 4.78 at Histone deacetylase 8. The EC50 in experiment [2] is given as 3771 nM; in experiment [3] it was 2729 nM.

Regarding `CCC(=O)CCCCC[C@H](NC(=O)[C@H]1CC12CCN(C)CC2)c1[nH]c(-c2ccc(F)cc2)nc1C(N)=O`, the pIC50 in experiment [1] is 4.75; on Histone deacetylase 3, 9.05; on Histone deacetylase 1 it was 9.22; against Histone deacetylase 2 it was 8.20; on Histone deacetylase 8 it was 5.17. Besides, the concentration giving a half-maximal response (EC50) in experiment [2] is on record as 276 nM; in experiment [3], 166 nM.

With `CCC(=O)CCCCC[C@H](NC(=O)[C@H]1CC12CCN(C)CC2)c1[nH]c(-c2ccc(C(F)(F)F)cc2)nc1C#N`, the pIC50 was 5.08 in experiment [1]; 8.72 on Histone deacetylase 3; 8.43 at Histone deacetylase 1; 7.81 at Histone deacetylase 2; 4.72 against Histone deacetylase 8. Moreover, the values for the EC50 in experiment [2] and in experiment [3] were 175 nM and 107 nM, respectively.

Regarding `CCC(=O)CCCCC[C@H](NC(=O)[C@H]1CC12CCN(CC)CC2)c1[nH]c(-c2ccc(F)cc2)nc1C#N`, the negative-log IC50 (pIC50) in experiment [1] was 4.63; on Histone deacetylase 3 it was 8.74; at Histone deacetylase 1, 8.55; on Histone deacetylase 2 it was 7.93; against Histone deacetylase 8 it was 5.03. The EC50 in experiment [2] is reported as 259 nM; in experiment [3], 161 nM.

Regarding `CCC(=O)CCCCC[C@H](NC(=O)C1CN(C)C1)c1[nH]c(-c2ccc(F)cc2)nc1C(N)=O`, the negative-log IC50 (pIC50) was 4.80 in experiment [1]; 8.44 against Histone deacetylase 3; 8.46 at Histone deacetylase 1; 7.46 against Histone deacetylase 2; 5.27 at Histone deacetylase 8. Also, the figures for the EC50 in experiment [2] and in experiment [3] were 643 nM and 775 nM, respectively.

Regarding `CCC(=O)CCCCC[C@H](NC(=O)CN(C)C)c1[nH]c(-c2ccc(F)cc2)nc1C#N`, the pIC50 is 4.36 in experiment [1]; 7.57 at Histone deacetylase 3; 7.32 at Histone deacetylase 1; 6.66 at Histone deacetylase 2; 4.53 against Histone deacetylase 8. In addition, the figures for the EC50 in experiment [2] and in experiment [3] were 3532 nM and 1605 nM, respectively.

Take `CCC(=O)CCCCC[C@H](NC(=O)[C@H]1CC12CCN(C)CC2)c1[nH]c(-c2ccc(-c3cccnc3)cc2)nc1C#N`: the negative-log IC50 (pIC50) is 5.02 in experiment [1]; 9.52 against Histone deacetylase 3; 9.70 against Histone deacetylase 1; 8.77 against Histone deacetylase 2; 4.90 at Histone deacetylase 8. The EC50 in experiment [2] worked out at 55 nM; in experiment [3], 77 nM.

Turning to `CCC(=O)CCCCC[C@H](NC(=O)[C@H]1CC12CCN(C)CC2)c1[nH]c(-c2cccnc2OC)nc1C#N`, the pIC50 in experiment [1] is 4.77; on Histone deacetylase 3, 7.46; on Histone deacetylase 1 it was 7.23; against Histone deacetylase 2 it was 6.64; against Histone deacetylase 8, 4.42. Also, the EC50 in experiment [2] worked out at 1669 nM; in experiment [3], 2112 nM.

With `CCC(=O)CCCCC[C@H](NC(=O)C1CCOCC1)c1[nH]c(-c2ccc(F)cc2)nc1C(N)=O`, the pIC50 is 4.56 in experiment [1]; 8.47 against Histone deacetylase 3; 7.91 against Histone deacetylase 1; 7.13 at Histone deacetylase 2; 5.12 against Histone deacetylase 8. Besides, the results for the half-maximal effective concentration (EC50) in experiment [2] and in experiment [3] were 1504 nM and 1834 nM, respectively.

For the compound `CCC(=O)CCCCC[C@H](NC(=O)[C@H]1CC12CCN(C)CC2)c1[nH]c(-c2ccc3nc(C)ccc3c2)nc1C#N`, the pIC50 is 5.20 in experiment [1]; 9.70 at Histone deacetylase 3; 9.52 on Histone deacetylase 1; 8.82 at Histone deacetylase 2; 5.01 on Histone deacetylase 8. Further, the results for the EC50 in experiment [2] and in experiment [3] were 97 nM and 105 nM, respectively.

Take `CCC(=O)CCCCC[C@H](NC(=O)C1CN(C)C1)c1[nH]c(-c2ccc(F)cc2)nc1C#N`: the pIC50 in experiment [1] is 4.43; against Histone deacetylase 3, 7.86; on Histone deacetylase 1, 7.59; on Histone deacetylase 2, 6.93; against Histone deacetylase 8, 4.71. For the same compound, the concentration for a half-maximal effect (EC50) in experiment [2] was found to be 2071 nM; in experiment [3], 1564 nM.

Regarding `CCC(=O)CCCCCC(NC(=O)c1cncs1)c1[nH]c(-c2ccccc2)nc1C(=O)NC` (configuration not stated), the pIC50 in experiment [1] was 4.53; at Histone deacetylase 3, 8.33; against Histone deacetylase 1, 7.56; against Histone deacetylase 2, 7.04; on Histone deacetylase 8, 5.13. The figures for the EC50 in experiment [2] and in experiment [3] were 1804 nM and 570 nM, respectively.

`CCC(=O)CCCCC[C@H](NC(=O)C12CCN(CC1)CC2)c1[nH]c(-c2ccc(F)cc2)nc1C#N`: the negative-log IC50 (pIC50) in experiment [1] was less than 4.35; on Histone deacetylase 3, 8.62; at Histone deacetylase 1, 8.21; on Histone deacetylase 2, 7.57; against Histone deacetylase 8, 5.16. The EC50 in experiment [2] stood at 2207 nM; in experiment [3] it was 1731 nM.

`CCC(=O)CCCCC[C@H](NC(=O)[C@H]1CC12CCN(CC)CC2)c1[nH]c(-c2ccc(F)cc2)nc1C(N)=O`: the pIC50 in experiment [1] is 4.76; against Histone deacetylase 3, 9.15; against Histone deacetylase 1 it was 9.40; on Histone deacetylase 2 it was 8.30; against Histone deacetylase 8, 5.20. Besides, the EC50 in experiment [2] worked out at 165 nM; in experiment [3], 193 nM.

For `CCC(=O)CCCCCC(NC(=O)c1cncs1)c1[nH]c(-c2ccccc2)nc1C(=O)NCCN(C)C` (configuration not stated), the negative logarithm of the IC50 (pIC50) in experiment [1] is less than 4.35; on Histone deacetylase 3, 8.35; against Histone deacetylase 1, 7.87; against Histone deacetylase 2 it was 7.27; against Histone deacetylase 8 it was 5.27. In addition, the EC50 in experiment [2] is reported as 853 nM; in experiment [3], 1142 nM.

For `CCC(=O)CCCCC[C@H](NC(=O)[C@H]1CC12CCN(C)CC2)c1[nH]c(-c2cc3ccccc3nc2OC)nc1C#N`, the negative logarithm of the IC50 (pIC50) in experiment [1] is 5.05; at Histone deacetylase 3, 7.00; on Histone deacetylase 1 it was 7.01; on Histone deacetylase 2 it was 6.75; against Histone deacetylase 8 it was less than 4.35. For the same compound, the values for the 50% effective concentration (EC50) in experiment [2] and in experiment [3] were 1351 nM and 548 nM, respectively.

In the case of `CCC(=O)CCCCC[C@H](NC(=O)[C@H]1CC12CCN(C)CC2)c1[nH]c(-c2ccc(F)cc2F)nc1C#N`, the pIC50 in experiment [1] is 4.83; against Histone deacetylase 3, 7.72; on Histone deacetylase 1, 7.45; against Histone deacetylase 2 it was 6.81; at Histone deacetylase 8, 4.68. Further, the EC50 in experiment [2] was determined as 1260 nM; in experiment [3], 1233 nM.

`CCC(=O)CCCCC[C@H](NC(=O)c1cncs1)c1[nH]c(-c2ccc(F)cc2)nc1C#N`: the negative-log IC50 (pIC50) in experiment [1] was less than 4.35; against Histone deacetylase 3, 8.51; against Histone deacetylase 1 it was 7.97; against Histone deacetylase 2, 7.29; against Histone deacetylase 8, 4.91. The 50% effective concentration (EC50) in experiment [2] stood at 1111 nM; in experiment [3], 254 nM.
